Test results published in ChEMBL document CHEMBL1139444, “Oxazolidinone: search for highly potent antibacterial” (2004).
Values after ≈ are worked out from the molar mass of the structure shown.

Legend:
Type in all cases: functional
Bacillus cereus = assay: Minimum inhibitory concentration against Bacillus cereus MTCC 430
How it was run: (§1)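 Microbroth dilution MIC determination, with results expressed in μg/mL. Where run in triplicate, the highest MIC of the three replicates is the value reported.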

Enterococcus faecalis [1] = assay: Minimum inhibitory concentration against Enterococcus faecalis ATCC 14506; how it was run: as §1
Enterococcus faecalis [2] = assay: Minimum inhibitory concentration against Enterococcus faecalis MTCC 439; how it was run: as §1
Klebsiella pneumoniae = assay: Minimum inhibitory concentration against Klebsiella pneumoniae ATCC 10031; how it was run: as §1
[3] = system: Staphylococcus epidermidis; assay: Minimum inhibitory concentration against Staphylococcus epidermidis MTCC 155; how it was run: as §1
Staphylococcus aureus [4] = assay: Minimum inhibitory concentration against Staphylococcus aureus MTCC 96; how it was run: as §1
Staphylococcus aureus [5] = assay: Minimum inhibitory concentration against Staphylococcus aureus ATCC 25923; how it was run: as §1
Staphylococcus aureus [6] = assay: Minimum inhibitory concentration against Staphylococcus aureus ATCC 29213; how it was run: as §1
Bacillus pumilus = assay: Minimum inhibitory concentration against Bacillus pumilus MTCC 1607; how it was run: as §1
Staphylococcus aureus [7] = assay: Minimum inhibitory concentration against Staphylococcus aureus ATCC 14154; how it was run: as §1
Streptococcus pyogenes = assay: Minimum inhibitory concentration against Streptococcus pyogenes MTCC 442; how it was run: as §1

SMILES | MIC (Bacillus cereus) | MIC (Enterococcus faecalis [1]) | MIC (Enterococcus faecalis [2]) | MIC (Klebsiella pneumoniae) | MIC [3] | MIC (Staphylococcus aureus [4]) | MIC (Staphylococcus aureus [5]) | MIC (Staphylococcus aureus [6]) | MIC (Bacillus pumilus) | MIC (Staphylococcus aureus [7]) | MIC (Streptococcus pyogenes)
COc1ccc(/C=C/C(=O)N2CCN(c3ccc(N4C[C@H](CNC(C)=O)OC4=O)cc3F)CC2)cc1 | 2 µg/mL (≈ 4.03 µM) |  | 4 µg/mL (≈ 8.06 µM) |  | 1 µg/mL (≈ 2.01 µM) | 4 µg/mL (≈ 8.06 µM) |  |  | 2 µg/mL (≈ 4.03 µM) |  | 4 µg/mL (≈ 8.06 µM)
CSc1ccc(/C=C/C(=O)N2CCN(c3ccc(N4C[C@H](CNC(C)=O)OC4=O)cc3F)CC2)cc1 | 2 µg/mL (≈ 3.9 µM) |  | 2 µg/mL (≈ 3.9 µM) |  | 1 µg/mL (≈ 1.95 µM) | 16 µg/mL (≈ 31.2 µM) |  |  | 2 µg/mL (≈ 3.9 µM) |  | 16 µg/mL (≈ 31.2 µM)
CC(=O)NC[C@H]1CN(c2ccc(N3CCN(C(=O)/C=C/c4ccc(O)c(O)c4)CC3)c(F)c2)C(=O)O1 | 16 µg/mL (≈ 32.1 µM) |  | 8 µg/mL (≈ 16 µM) |  | 4 µg/mL (≈ 8.02 µM) | 8 µg/mL (≈ 16 µM) |  |  | 8 µg/mL (≈ 16 µM) |  | 16 µg/mL (≈ 32.1 µM)
CC(=O)NC[C@H]1CN(c2ccc(N3CCN(C(=O)/C=C/c4ccc(OC(=O)C(C)(C)C)cc4)CC3)c(F)c2)C(=O)O1 | 16 µg/mL (≈ 28.2 µM) |  | 8 µg/mL (≈ 14.1 µM) |  | 4 µg/mL (≈ 7.06 µM) | > 16 µg/mL |  |  | 8 µg/mL (≈ 14.1 µM) |  | > 16 µg/mL
CC(=O)NC[C@H]1CN(c2ccc(N3CCN(C(=O)/C=C/c4ccc(F)c(F)c4)CC3)c(F)c2)C(=O)O1 | 4 µg/mL (≈ 7.96 µM) |  | > 16 µg/mL |  | > 16 µg/mL | > 16 µg/mL |  |  | 16 µg/mL (≈ 31.8 µM) |  | 4 µg/mL (≈ 7.96 µM)
CC(=O)NC[C@H]1CN(c2ccc(N3CCN(C(=O)/C=C/c4ccc(OC(C)=O)c(OC(C)=O)c4)CC3)c(F)c2)C(=O)O1 | 2 µg/mL (≈ 3.43 µM) |  | 2 µg/mL (≈ 3.43 µM) |  | 1 µg/mL (≈ 1.72 µM) | 4 µg/mL (≈ 6.87 µM) |  |  | 2 µg/mL (≈ 3.43 µM) |  | 4 µg/mL (≈ 6.87 µM)
CC(=O)NC[C@H]1CN(c2ccc(N3CCN(C(=O)/C=C/c4ccc(-c5ccccc5)cc4)CC3)c(F)c2)C(=O)O1 | > 16 µg/mL |  | > 16 µg/mL |  | > 16 µg/mL | > 16 µg/mL |  |  | > 16 µg/mL |  | > 16 µg/mL
CC(=O)NC[C@H]1CN(c2ccc(N3CCN(C(=O)/C=C/c4ccc(N)cc4)CC3)c(F)c2)C(=O)O1 | 1 µg/mL (≈ 2.08 µM) |  | 1 µg/mL (≈ 2.08 µM) |  | 0.5 µg/mL (≈ 1.04 µM) | 1 µg/mL (≈ 2.08 µM) |  |  | 1 µg/mL (≈ 2.08 µM) |  | 2 µg/mL (≈ 4.15 µM)
CC(=O)NC[C@H]1CN(c2ccc(N3CCN(C(=O)/C=C/c4ccc5c(c4)OCO5)CC3)c(F)c2)C(=O)O1 | 1 µg/mL (≈ 1.96 µM) | 2 µg/mL (≈ 3.92 µM) | 1 µg/mL (≈ 1.96 µM) | > 16 µg/mL | 1 µg/mL (≈ 1.96 µM) | 2 µg/mL (≈ 3.92 µM) | 4 µg/mL (≈ 7.84 µM) | 4 µg/mL (≈ 7.84 µM) | 1 µg/mL (≈ 1.96 µM) | 2 µg/mL (≈ 3.92 µM) | 2 µg/mL (≈ 3.92 µM)
CC(=O)NC[C@H]1CN(c2ccc(N3CCN(C(=O)/C=C/c4ccc(OS(C)(=O)=O)cc4)CC3)c(F)c2)C(=O)O1 | 1 µg/mL (≈ 1.78 µM) |  | 4 µg/mL (≈ 7.14 µM) |  | 8 µg/mL (≈ 14.3 µM) | 8 µg/mL (≈ 14.3 µM) |  |  | 4 µg/mL (≈ 7.14 µM) |  | 2 µg/mL (≈ 3.57 µM)
N=C(S)NC[C@H]1CN(c2ccc(N3CCN(C(=O)/C=C/c4ccc5c(c4)OCO5)CC3)c(F)c2)C(=O)O1 | 1 µg/mL (≈ 1.9 µM) | 0.5 µg/mL (≈ 0.948 µM) | 0.25 µg/mL (≈ 0.474 µM) | > 16 µg/mL | 0.25 µg/mL (≈ 0.474 µM) | 1 µg/mL (≈ 1.9 µM) | 2 µg/mL (≈ 3.79 µM) | 2 µg/mL (≈ 3.79 µM) | 1 µg/mL (≈ 1.9 µM) | 1 µg/mL (≈ 1.9 µM) | 0.5 µg/mL (≈ 0.948 µM)
CC(=O)NC[C@H]1CN(c2ccc(N3CCN(C(=O)/C=C/c4ccc(NC(C)=O)cc4)CC3)c(F)c2)C(=O)O1 | 4 µg/mL (≈ 7.64 µM) |  | 4 µg/mL (≈ 7.64 µM) |  | 4 µg/mL (≈ 7.64 µM) | 8 µg/mL (≈ 15.3 µM) |  |  | 8 µg/mL (≈ 15.3 µM) |  | 8 µg/mL (≈ 15.3 µM)
CC(=O)NC[C@H]1CN(c2ccc(N3CCN(C(=O)/C=C/c4ccccc4)CC3)c(F)c2)C(=O)O1 | 1 µg/mL (≈ 2.14 µM) | 1 µg/mL (≈ 2.14 µM) | 2 µg/mL (≈ 4.29 µM) | > 16 µg/mL | 0.5 µg/mL (≈ 1.07 µM) | 4 µg/mL (≈ 8.57 µM) | 2 µg/mL (≈ 4.29 µM) | 4 µg/mL (≈ 8.57 µM) | 1 µg/mL (≈ 2.14 µM) | 4 µg/mL (≈ 8.57 µM) | 2 µg/mL (≈ 4.29 µM)
CC(=O)NC[C@H]1CN(c2ccc(N3CCN(C(=O)/C=C/c4ccc(F)cc4)CC3)c(F)c2)C(=O)O1 | 4 µg/mL (≈ 8.26 µM) |  | 4 µg/mL (≈ 8.26 µM) |  | 2 µg/mL (≈ 4.13 µM) | 16 µg/mL (≈ 33 µM) |  |  | 4 µg/mL (≈ 8.26 µM) |  | 8 µg/mL (≈ 16.5 µM)
CC(=O)NC[C@H]1CN(c2ccc(N3CCN(C(=O)CO)CC3)c(F)c2)C(=O)O1 [EPEREZOLID] | 2 µg/mL (≈ 5.07 µM) | 2 µg/mL (≈ 5.07 µM) | 4 µg/mL (≈ 10.1 µM) | > 16 µg/mL | 1 µg/mL (≈ 2.54 µM) |  | 4 µg/mL (≈ 10.1 µM) | 4 µg/mL (≈ 10.1 µM) | 2 µg/mL (≈ 5.07 µM) | 4 µg/mL (≈ 10.1 µM) | 4 µg/mL (≈ 10.1 µM)
CC(=O)NC[C@H]1CN(c2ccc(N3CCOCC3)c(F)c2)C(=O)O1 [LINEZOLID] | 2 µg/mL (≈ 5.93 µM) |  |  | > 16 µg/mL | 2 µg/mL (≈ 5.93 µM) |  |  |  | 1 µg/mL (≈ 2.96 µM) |  | 0.5 µg/mL (≈ 1.48 µM)

The next lines start with the values.

MIC (Bacillus cereus) | MIC (Enterococcus faecalis [1]) | MIC (Enterococcus faecalis [2]) | MIC (Klebsiella pneumoniae) | MIC [3] | MIC (Staphylococcus aureus [4]) | MIC (Staphylococcus aureus [5]) | MIC (Staphylococcus aureus [6]) | MIC (Bacillus pumilus) | MIC (Staphylococcus aureus [7]) | MIC (Streptococcus pyogenes) | SMILES
0.25 µg/mL (≈ 0.475 µM) | 0.25 µg/mL (≈ 0.475 µM) | 8 µg/mL (≈ 15.2 µM) | 2 µg/mL (≈ 3.8 µM) | 1 µg/mL (≈ 1.9 µM) | 1 µg/mL (≈ 1.9 µM) | 0.5 µg/mL (≈ 0.95 µM) | 1 µg/mL (≈ 1.9 µM) | 0.25 µg/mL (≈ 0.475 µM) | 1 µg/mL (≈ 1.9 µM) | 4 µg/mL (≈ 7.6 µM) | C/C(S)=N/C[C@H]1CN(c2ccc(N3CCN(C(=O)/C=C/c4ccc5c(c4)OCO5)CC3)c(F)c2)C(=O)O1
1 µg/mL (≈ 1.95 µM) |  | 4 µg/mL (≈ 7.82 µM) |  | 4 µg/mL (≈ 7.82 µM) | 4 µg/mL (≈ 7.82 µM) |  |  | 2 µg/mL (≈ 3.91 µM) |  | 1 µg/mL (≈ 1.95 µM) | CC(=O)NC[C@H]1CN(c2ccc(N3CCN(C(=O)/C=C/c4ccc([N+](=O)[O-])cc4)CC3)c(F)c2)C(=O)O1
0.5 µg/mL (≈ 1.04 µM) | 0.5 µg/mL (≈ 1.04 µM) | 0.5 µg/mL (≈ 1.04 µM) | > 16 µg/mL | 0.25 µg/mL (≈ 0.518 µM) | 2 µg/mL (≈ 4.14 µM) | 1 µg/mL (≈ 2.07 µM) | 1 µg/mL (≈ 2.07 µM) | 0.5 µg/mL (≈ 1.04 µM) | 2 µg/mL (≈ 4.14 µM) | 0.5 µg/mL (≈ 1.04 µM) | C/C(S)=N/C[C@H]1CN(c2ccc(N3CCN(C(=O)/C=C/c4ccccc4)CC3)c(F)c2)C(=O)O1
0.5 µg/mL (≈ 1.04 µM) | 2 µg/mL (≈ 4.14 µM) | 1 µg/mL (≈ 2.07 µM) | > 16 µg/mL | 0.25 µg/mL (≈ 0.518 µM) | 2 µg/mL (≈ 4.14 µM) | 1 µg/mL (≈ 2.07 µM) | 2 µg/mL (≈ 4.14 µM) | 1 µg/mL (≈ 2.07 µM) | 2 µg/mL (≈ 4.14 µM) | 2 µg/mL (≈ 4.14 µM) | CC(=O)NC[C@H]1CN(c2ccc(N3CCN(C(=O)/C=C/c4ccc(O)cc4)CC3)c(F)c2)C(=O)O1
0.5 µg/mL (≈ 1.04 µM) | 1 µg/mL (≈ 2.07 µM) | 1 µg/mL (≈ 2.07 µM) | > 16 µg/mL | 0.25 µg/mL (≈ 0.518 µM) | 2 µg/mL (≈ 4.14 µM) | 4 µg/mL (≈ 8.29 µM) | 1 µg/mL (≈ 2.07 µM) | 0.5 µg/mL (≈ 1.04 µM) | 4 µg/mL (≈ 8.29 µM) | 2 µg/mL (≈ 4.14 µM) | CC(=O)NC[C@H]1CN(c2ccc(N3CCN(C(=O)/C=C/c4cccc(O)c4)CC3)c(F)c2)C(=O)O1
0.5 µg/mL (≈ 0.999 µM) | 2 µg/mL (≈ 4 µM) | 0.5 µg/mL (≈ 0.999 µM) | > 16 µg/mL | 0.5 µg/mL (≈ 0.999 µM) | 1 µg/mL (≈ 2 µM) | 4 µg/mL (≈ 7.99 µM) | 4 µg/mL (≈ 7.99 µM) | 0.5 µg/mL (≈ 0.999 µM) | 1 µg/mL (≈ 2 µM) | 2 µg/mL (≈ 4 µM) | C/C(S)=N/C[C@H]1CN(c2ccc(N3CCN(C(=O)/C=C/c4ccc(F)cc4)CC3)c(F)c2)C(=O)O1
0.25 µg/mL (≈ 0.517 µM) | 0.5 µg/mL (≈ 1.03 µM) | 0.5 µg/mL (≈ 1.03 µM) | 8 µg/mL (≈ 16.5 µM) | 1 µg/mL (≈ 2.07 µM) | 1 µg/mL (≈ 2.07 µM) | 2 µg/mL (≈ 4.14 µM) | 1 µg/mL (≈ 2.07 µM) | 1 µg/mL (≈ 2.07 µM) | 2 µg/mL (≈ 4.14 µM) | 0.25 µg/mL (≈ 0.517 µM) | NC(=S)NC[C@H]1CN(c2ccc(N3CCN(C(=O)/C=C/c4ccccc4)CC3)c(F)c2)C(=O)O1
0.25 µg/mL (≈ 0.501 µM) | 0.25 µg/mL (≈ 0.501 µM) | 1 µg/mL (≈ 2.01 µM) | 4 µg/mL (≈ 8.02 µM) | ≤ 0.12 µg/mL | 0.25 µg/mL (≈ 0.501 µM) | 0.25 µg/mL (≈ 0.501 µM) | 0.5 µg/mL (≈ 1 µM) | 0.25 µg/mL (≈ 0.501 µM) | 0.5 µg/mL (≈ 1 µM) | 0.5 µg/mL (≈ 1 µM) | C/C(S)=N/C[C@H]1CN(c2ccc(N3CCN(C(=O)/C=C/c4ccc(O)cc4)CC3)c(F)c2)C(=O)O1
